An excerpt weighted towards active compounds, which were near 2.3% of everything screened.
MCL1 BIM primary: inhibitors of MCL1 binding to BIM-BH3, primary screen, biochemical, fluorescence polarization | Induced myeloid leukemia cell differentiation protein Mcl-1 (Homo sapiens), Q07820 | GST-MCL1 / FITC-Bim-BH3 fluorescence polarization | inhibition, % at 10.9 µM | 320,000 compounds, 0.68% hits | AID 2057, 2009;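 active means inhibition above the mean inhibition of all tested compounds plus 3 SD, set per campaign, cut at about 40% in these data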;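 further: 0% = DMSO wells and 100% = unlabeled Bim-BH3 peptide control; higher means more loss of mP so more displacement of Bim peptide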
Target sequence (Q07820 whole entry, looked up): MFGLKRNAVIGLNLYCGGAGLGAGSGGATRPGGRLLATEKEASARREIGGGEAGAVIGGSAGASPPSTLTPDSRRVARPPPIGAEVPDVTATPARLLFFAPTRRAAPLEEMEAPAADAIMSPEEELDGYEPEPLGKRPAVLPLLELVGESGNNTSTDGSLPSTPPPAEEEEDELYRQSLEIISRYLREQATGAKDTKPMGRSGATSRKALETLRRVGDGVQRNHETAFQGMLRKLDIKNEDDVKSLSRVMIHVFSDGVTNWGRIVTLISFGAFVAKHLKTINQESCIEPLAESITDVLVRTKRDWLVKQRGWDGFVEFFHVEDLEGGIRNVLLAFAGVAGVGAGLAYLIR
Mcl1 Bid PPI: Mcl-1/Bid binding inhibitors, primary screen, biochemical, TR-FRET, 1536-well. Induced myeloid leukemia cell differentiation protein Mcl-1 (Homo sapiens), Q07820. TR-FRET Mcl-1/Bid-Dy647 peptide binding. inhibition, % at 21.7 µM. 220,000 compounds, 0.97% hits. AID 1021, 2008;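 active means compounds that cut the binding signal by more than half at the single screening dose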;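 further: His-tagged Mcl-1 with europium anti-His antibody binding Bid BH3 peptide; 0% = Mcl-1 plus peptide wells and 100% = peptide-only wells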
Bim-Mcl-1: inhibitors of Bim peptide binding to Mcl-1, primary screen, biochemical, bead-based flow cytometry, multiplex | Induced myeloid leukemia cell differentiation protein Mcl-1 (Homo sapiens), Q07820 | Bim peptide-Mcl-1 binding | inhibition, % at 10 µM | 190,000 compounds, 0.1% hits; in the data active means inhibition above about 40%;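 further: 0% = no compound tracer wells and 100% = peptide blocker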
Mcl1 Noxa PPI: Mcl-1/Noxa binding inhibitors, primary screen, biochemical, TR-FRET, 1536-well; Induced myeloid leukemia cell differentiation protein Mcl-1 (Homo sapiens), Q07820; TR-FRET Mcl-1/Noxa peptide binding, 2 h; inhibition, % at 21.7 µM; 220,000 compounds, 1.5% hits;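 active means compounds that cut the protein-peptide binding signal by more than 50% relative to plate controls in a single-dose test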;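 further: His-tagged Mcl-1 with rhodamine Noxa BH3 peptide and terbium anti-His antibody; 0% = Mcl-1 plus Noxa peptide wells and 100% = peptide-only wells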
DSG3 Ab inh: inhibitors of pemphigus antibody binding to DSG3, primary screen, biochemical, bead-based, flow cytometry, scFv-GFP; 310,000 compounds, 0.48% hits; AID 588358, 2011; DSG3-coupled beads, scFv-anti-DSG3-GFP binding; hits give low values; binding (percent of control), % at 10 µM;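 active means binding more than 3 SD below its plate's average and above zero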;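 further: hits lower antibody fragment binding to DSG3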
T cell modulator: modulators of CD8 T cell-vesicle binding, primary screen, mouse 2C CD8+ T cells, flow cytometry; 2C CD8+ T cell-vesicle binding; hits give low values; response (vesicle binding), % at 7 µM; 330,000 compounds, 0.068% hits;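 active means response, share of CD8 T cells binding vesicles, and their 90th percentile fluorescence all below set limits, cut at about 80% in these data, passing the limit was not always enough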;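 further: values below 100% mean blocked vesicle binding to the CD8+ T cells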
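System: murine 2C transgenic CD8+ T lymphocytes; also added: QL9-loaded Drosophila micro-vesicles; times: binding 1.5 h at 37 °C; measured by: flow cytometry, PE anti-B7-1 (FL2) versus Alexa647 anti-CD8 (FL8), PFA-fixed; control set: Peptide-free naked vesicles (low) and QL9 vesicles with 0.7% DMSO vehicle (high)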
The depositor's hits bear a star; i = inactive; nt = no result shown.

SMILES | MCL1 BIM primary | Mcl1 Bid PPI | Bim-Mcl-1 | Mcl1 Noxa PPI | DSG3 Ab inh | T cell modulator
Cc1ccc(OCCNC(=O)c2cccc(S(=O)(=O)NCc3ccccc3)c2)cc1 | nt | nt | nt | nt | 99.2 | nt
COC(=O)c1ccc(C)c(NC(=O)COC(=O)C2CC3CCCC(C2)C3=O)c1 (centres undefined) | -19.6 | nt | nt | nt | 106.0 | 273.1
O=c1c2c3nc4ccccc4nc3n(Cc3ccccc3)c2ncn1Cc1ccco1 | nt | 1.8 | 4.0 | 73.3* | 98.7 | nt
CC(=O)Nc1ccc2c(c1)C(N1CC3CCC(CC3)C1)c1ccccc1-2 (centres undefined) | nt | nt | nt | nt | 101.9 | nt
CC(=O)Nc1ccc(C(=O)OCC(=O)c2ccc(S(=O)(=O)N3CCCCC3)cc2)cc1 | -7.1 | nt | nt | nt | 28.7* | 358.9
COc1cc(O)c(/C=N/NC(=O)c2ccncc2)c(OC)c1[N+](=O)[O-] | 16.4 | -61.7 | 1.0 | 53.4* | 91.5 | 407.4
Cc1nc(SCC(=O)N2CCN(c3ccccn3)CC2)c(C#N)c(C)c1C | nt | nt | nt | nt | nt | 194.6
CCOC(=O)N1CCN(C(=O)CSc2ccc3nnc(CCNC(=O)c4ccc(OC)cc4)n3n2)CC1 | 4.2 | 88.9* | -2.0 | 2.2 | 100.7 | 231.6
Oc1cc2c(cc1C(c1ccc(Br)cc1)N1CCCC1)OCO2 (centres undefined) | nt | 89.7* | 4.0 | 81.5* | 93.8 | nt
COc1ccc2oc(-c3ccc(C)c(NC(=O)CSc4ccc(Cl)cc4)c3)nc2c1 | 2.5 | 53.7* | -2.0 | 35.5 | 101.3 | 239.3
CSc1sc(C(=O)NCC2CC2)c2c1S(=O)(=O)N(C)c1ccccc1-2 | -4.0 | -15.2 | nt | -2.5 | 92.7* | 384.5
O=C1N=c2ccccc2=C1c1[nH]c(=S)[nH]c1O | 15.8 | -24.0 | -4.0 | 65.5* | 71.0 | 191.3
Cc1cc(-c2csc(N)n2)c(C)n1C | 42.1* | -39.5 | 8.0 | 12.3 | 72.8* | 184.8
Cc1cc(C)nc(NCC(O)COc2ccccc2C)n1 (centres undefined) | 4.2 | 100.7* | -2.0 | -13.4 | 103.2 | 165.6
CC(C)(C)NC(=O)C(OC(=O)c1cccs1)c1ccc(F)cc1 (centres undefined) | 1.4 | -8.9 | -1.0 | 1.1 | -16.3* | 295.7
CCOC(=O)c1c(N)sc(C(N)=O)c1C | 9.3 | -34.0 | 2.0 | 17.8 | 98.7 | 399.2
CN(CC(=O)Nc1ccc(F)cc1)C(=O)COC(=O)c1nc(Cl)ccc1Cl | nt | nt | nt | nt | 101.4 | nt
Cc1ccccc1CN1CCN(CC(=O)NC(C)c2ccccc2)CC1 (centres undefined) | 5.5 | nt | nt | nt | 116.0 | 180.0
O=C(COc1ccc(Br)cc1)N1CCNC1=O | 4.9 | nt | nt | nt | 100.1 | i
O=[N+]([O-])c1ccc(-c2ccc(C=Nc3cccc4ccccc34)o2)cc1 | -8.8 | -18.5 | 0.0 | 14.7 | 86.8 | 247.5
Cc1ccc(S(=O)(=O)N2CCN(C(=O)n3ccnc3)CC2)cc1 | -3.9 | nt | nt | nt | 101.2 | 515.6
COC(=O)Nc1ccc(S(=O)(=O)NCc2ccccn2)cc1 | 7.8 | -4.2 | 4.0 | 82.2* | 114.9 | 361.4
NCCCC[C@H](NC(=O)C1CCNCC1)c1nnc(CN)o1 | 5.9 | 90.2* | 0.0 | 35.0 | nt | nt
C[C@H](CO)N1C[C@H](C)[C@@H](CN(C)C)Oc2c(NS(=O)(=O)c3ccccc3)cccc2C1=O | nt | nt | nt | nt | 101.4 | 0.0*
COc1ccc(C2=NNC(c3ccco3)=Nc3ccc(F)cc32)cc1 | -4.5 | -23.5 | 4.0 | 17.1 | 100.9 | 328.3
SMILES | MCL1 BIM primary | Mcl1 Bid PPI | Bim-Mcl-1 | Mcl1 Noxa PPI | DSG3 Ab inh | T cell modulator
Cc1ccc(NC(=O)CCn2cccc2)cc1C | 11.0 | 59.9* | -2.0 | 12.9 | 102.1 | 132.2
Cc1cccc(NC2=C(NCCO)C(=O)c3ccccc3C2=O)c1 | 2.8 | -15.7 | -2.0 | 17.8 | 102.4 | 340.9
Cc1sc2ncnc(NCCN3CCOCC3)c2c1C | -0.6 | 54.7* | -5.0 | 17.1 | 97.5 | 366.2
COc1cc(C(=O)NCC(=O)N/N=C/c2ccccn2)cc(OC)c1OC | 6.6 | 63.0* | -1.0 | -8.7 | 104.8 | 130.5
CC(C)(C)OC(=O)C[C@@H]1C/C=C\C[C@@H](CC(=O)NCCO)C(=O)N2CCC[C@H]2COC1=O | nt | nt | nt | nt | 100.2 | 264.6
COc1ccc(C(CC(=O)N2CCOCC2)c2c(OC)cc(OC)c3c(-c4ccccc4)cc(=O)oc23)cc1 (centres undefined) | 21.0 | -18.3 | nt | 53.9* | 104.9 | 173.6
CC(C)CSc1nc(N)nc2c1ncn2C1OC(CO)C(O)C1O (centres undefined) | nt | nt | nt | nt | 96.7 | nt
CN(C)c1ccc(NC(=O)c2cccc(C(=O)Nc3ccc(N(C)C)cc3)n2)cc1 | 6.8 | -11.8 | 3.0 | 85.7* | 96.2 | 190.6
N=c1c(C(=O)NCc2ccco2)cc2c(=O)n3ccccc3nc2n1Cc1ccccc1 | 48.2* | -4.1 | -1.0 | 45.6 | 100.9 | 89.3
O=C(Nc1cccc([N+](=O)[O-])c1)NN1CCCCCC1 | nt | nt | nt | nt | 117.0 | nt
O=C(Nc1ccc(N2CCCC2)cc1)c1ccccc1F | 4.9 | -30.4 | -5.0 | 82.4* | 96.2 | 264.3
Cc1c2c(=O)n(-c3nc4ccccc4s3)nc-2cc(O)n1Cc1ccccc1 | nt | -98.7 | nt | 73.4* | 96.7 | nt
Cc1cc(NC(=O)c2noc3c2CCc2ccccc2-3)no1 | -1.0 | 67.4* | 0.0 | 40.8 | 103.7 | 619.7
CCC1c2ccc(C)n2CCN1C(=O)Nc1cc(Cl)ccc1OC (centres undefined) | 53.4* | -33.8 | -8.0 | -3.7 | 114.8 | 311.4
COc1ccc(OC)c(-n2c(=S)[nH]c3cc(C(=O)N4CCN(c5ccccc5)CC4)ccc3c2=O)c1 | 5.7 | -60.7 | 48.0* | 8.0 | 77.6 | 248.9
CCN(CC)S(=O)(=O)c1ccc(N2CCOCC2)c(NC(=O)c2cccc3ccccc23)c1 | 5.8 | -3.9 | 0.0 | 2.6 | 114.5 | 308.1
CCc1nn(CC(=O)N2CCN(CC)CC2)c(=O)c2cc3sccc3n12 | 6.2 | nt | nt | nt | 113.3 | 35.7
CSc1ccc(C2C(C#N)=C(N)N(c3ccccc3)C3=C2C(=O)CCC3)cc1 (centres undefined) | 4.8 | 1.0 | -5.0 | 21.0 | 110.9 | 449.2
Cc1cc(S(=O)(=O)Nc2ccc3cn[nH]c3c2)c(C)cc1Cl | 4.8 | nt | nt | nt | 104.7 | 274.9
CCC(C)c1ccccc1N1CC(C(=O)NCCc2ccc(OC)c(OC)c2)CC1=O (centres undefined) | 4.3 | nt | nt | nt | 99.8 | 543.5
O=S(=O)(Nc1cccnc1)c1cccc(Cl)c1 | 8.5 | -28.0 | -7.0 | -6.3 | 96.1 | 258.9

Source: PubChem BioAssay
